Screening data: PubChem, Johns Hopkins Ion Channel Center
RGS4 pot: RGS4 potentiation or activation | HEK293 M3R/inducible RGS4, carbachol calcium flux Fluo4; active compounds read low | B-score at 10 µM | actives 0.92% (n = 310,000) | AID 463111;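 active = B-score of the integrated calcium signal more than 4 SD below the library mean, with starting fluorescence not abnormally high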;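 note: negative B-score means reduced calcium response which marks RGS4 activation or potentiation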
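System – HEK293 FlpIn-TREx cells, stable M3R, doxycycline-inducible RGS4 · Reagent – ECmax carbachol challenge · Times – compound preincubation 20 min at room temperature before agonist · Technique – Fluo4 fluorescence kinetic imaging of calcium · Measure – B score of integrated Fluo4 ratio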
RGS4 block: inhibitors of human RGS4. P49798. HEK293 M3R/RGS4 inducible, Fluo-4 calcium flux; active compounds read high; triggered by carbachol at its EC20. B-score at 10 µM. actives 0.45% (n = 310,000). AID 463165;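 active = B-score, a plate-corrected calcium signal, over three deviations above library mean, with baseline fluorescence within five deviations of library mean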;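 note: RGS4 expression induced by doxycycline in cells with stable M3 receptor; B-score is computed from the integrated fluorescence ratio over baseline after carbachol; higher B-score means a larger calcium signal and so more RGS4 inhibition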
Target sequence (P49798 whole entry, looked up): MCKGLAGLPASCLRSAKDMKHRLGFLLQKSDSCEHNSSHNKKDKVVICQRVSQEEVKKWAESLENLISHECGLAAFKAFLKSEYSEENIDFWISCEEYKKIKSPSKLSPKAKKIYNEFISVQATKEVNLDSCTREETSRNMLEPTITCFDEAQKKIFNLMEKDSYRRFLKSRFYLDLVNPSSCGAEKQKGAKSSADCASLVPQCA
MrgX1 agonist: human MrgX1 receptor agonism, primary screen. Q96LB2. actives 0.44% (n = 310,000). B-score at 10 µM. MrgX1-HEK293 cells, Fluo-4 calcium fluorescence, agonist mode; active compounds read high;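 active = calcium response B-score plate-corrected fluorescence ratio at least 3 library SD, with starting fluorescence B-score inside 5 SD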
Target sequence (Q96LB2 whole entry, looked up): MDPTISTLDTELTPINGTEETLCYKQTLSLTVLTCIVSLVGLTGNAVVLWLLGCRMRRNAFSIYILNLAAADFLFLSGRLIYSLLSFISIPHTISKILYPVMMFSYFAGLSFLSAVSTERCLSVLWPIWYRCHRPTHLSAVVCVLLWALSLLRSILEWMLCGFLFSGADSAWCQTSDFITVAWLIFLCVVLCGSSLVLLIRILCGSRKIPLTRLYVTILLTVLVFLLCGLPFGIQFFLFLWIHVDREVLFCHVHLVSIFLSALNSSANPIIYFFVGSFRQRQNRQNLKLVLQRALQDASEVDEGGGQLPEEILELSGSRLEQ
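Assay system: stable human MrgX1 HEK293 cell line. Quantity: 15,000 cells per well. Schedule: cells plated overnight, dye loaded 0.5 h 37 °C, 0.5 h room temperature. Detection: Fluo-4 NW calcium-flux fluorescence, kinetic read. Read-out basis: peak-minus-minimum fluorescence over baseline, converted to B scores. Control set: positive and negative control wells on each plate.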
MrgX1 allo act: allosterically activates human MrgX1 receptor signaling. Q96LB2. B-score at 10 µM. actives 0.63% (n = 310,000). AID 588675. MrgX1-HEK293, Fluo-4 calcium flux, FDSS; active compounds read high;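 active = plate-corrected calcium response at least 3 library SD above typical, normal starting fluorescence, not activating the receptor alone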;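 note: compound read alongside a low EC10 to EC30 dose of BAM8-22 agonist; peak minus trough fluorescence over baseline measured at the second addition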
MrgX1 antagonist: antagonists of human MrgX1 receptor | actives 1.3% (n = 310,000) | AID 588676 | Q96LB2 | MRGX1-HEK293 calcium flux, Fluo-4, BAM8-22 antagonism; active compounds read low | B-score at 10 µM;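 active = calcium-response B-score plate-corrected more than 3 library SD below zero, starting fluorescence within 5 deviations, no agonist response on first addition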;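 note: peak minus trough fluorescence over baseline after final BAM8-22 challenge near maximal dose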
An asterisk follows results filed as active; i = inactive; . = not tested or not shown. In the library only some 3.5% were active in any assay of this set; here they are far more common.

SMILES	RGS4 pot	RGS4 block	MrgX1 agonist	MrgX1 allo act	MrgX1 antagonist
Cn1c(=N)n(CC(=O)c2ccc(Cl)c(Cl)c2)c2ccccc21	i	i	i	i	i
COc1ccc(S(=O)(=O)N2CCCOC2CNC(=O)C(=O)NCc2ccccn2)cc1 (stereo unspecified)	i	i	i	i	i
O=C1CC(=Nc2ccccc2)NN1c1ccccc1	i	i	i	7.36*	i
O=C(CCN1CCc2ccccc2C1)Nc1ccc2c(c1)OCO2	i	i	i	i	i
N#CC1=C(N)OC2=C(CN(Cc3ccccc3)C/C2=C\c2cccnc2)C1c1cccnc1 (stereo unspecified)	i	i	i	i	i
COc1ccccc1-n1cc(CN2CCN(CC(C)C)C(CCO)C2)cn1 (stereo unspecified)	i	i	i	i	-5.82*
COc1cc(/C=C2/C(=N)N3C(=NC2=O)SN=C3S(C)(=O)=O)ccc1OC(=O)c1ccco1	i	i	i	18.1*	i
COc1ccc(C(=O)COC(=O)c2cc(S(=O)(=O)NCc3ccccc3)ccc2O)cc1	i	i	26.5*	i	i
C(#Cc1ccccc1)C[N+]1(CC#Cc2ccccc2)CCCCC1	-8.62*	i	i	i	i
O=C(CN1C(=O)NC2(CCCC2)C1=O)Nc1nc2c(F)cc(F)cc2s1	i	i	i	i	i
Cc1ccc2c(c1)S/C(=C/c1ccc[n+](C)c1)N2CCO	-7.04*	i	i	i	i
COc1ccc(OC)c(N(C(=O)c2ccco2)C(C(=O)NC2CCCC2)c2ccc(N3CCOCC3)cc2)c1 (stereo unspecified)	i	i	i	i	i
Cc1ccc2c(c1)N(C(=O)CSc1nncn1C)C(C)(C)c1ssc(=S)c1-2	-8.71*	i	i	i	i
COc1cc(/C=C2/SC(=S)N(C)C2=O)ccc1OC(=O)c1ccco1	i	i	i	i	-5.01*
CC(C)CC(NC(=O)C(NC(=O)C1OC2OC(C)(C)OC2C2OC(C)(C)OC12)C(C)C)C(=O)O (stereo unspecified)	i	i	i	i	i
COCCNC(=O)CC(=O)N/N=C/c1ccc(C(=O)OC)cc1	i	i	i	i	i
CN(C)S(=O)(=O)c1cccc(-c2nn(-c3ccccc3)cc2/C=C2\SC(=S)NC2=O)c1	.	.	i	16.9*	i
CCOC(=O)c1c(-c2ccccc2)oc2ccc(OCC(O)CNCCN(C)C)cc12 (stereo unspecified)	-7.61*	i	i	i	i
COc1cccc(N2CCC(N3CCN(C)C(CCO)C3)CC2)c1 (stereo unspecified)	i	i	i	i	i
COCc1ccc(CN2CCC(C(=O)Nc3cccc(-c4cccc(Cl)c4)c3)CC2)o1	-8.1*	i	i	i	i
Cc1[nH]c2ccccc2c1SCc1n[nH]c(=S)n1C	i	i	i	i	i
COc1cccc(N/C(SC)=C(/C#N)C(=O)NCc2cccs2)c1	-7.53*	i	i	i	i
O=C(CCN1C(=O)C2CC=CCC2C1=O)Nc1nccs1 (stereo unspecified)	i	i	i	i	i
COc1cc(CN2CCNC(=O)C2CC(=O)NC2CCC2)cc(OC)c1 (stereo unspecified)	i	i	i	i	i
COc1ccccc1CNS(=O)(=O)c1cccs1	i	i	i	i	i
SMILES	RGS4 pot	RGS4 block	MrgX1 agonist	MrgX1 allo act	MrgX1 antagonist
CC1CCCCC1NC(=O)CN1C(=O)c2ccccc2S1(=O)=O (stereo unspecified)	i	i	i	i	i
C=C(C)Cn1c(-c2cccc([N+](=O)[O-])c2)n[nH]c1=S	i	i	i	i	-4.79*
COc1ccc(C2CC2C(C)=O)cc1 (stereo unspecified)	i	i	30.3*	i	i
N#CC1=C(N)OC2=C(CC/C2=C\c2ccccc2Cl)C1c1ccccc1Cl (stereo unspecified)	i	i	i	i	-11.7*
Cc1onc(-c2c(F)cccc2Cl)c1C(=O)N1C=CC(C(F)(F)F)=NCC1	i	i	i	i	i
O=C(Nc1cc(C(F)(F)F)ccc1Cl)c1ccncc1	i	i	i	i	i
CC(C)CN(C(=O)COC(=O)/C=C/c1cccs1)c1c(N)n(Cc2ccccc2)c(=O)[nH]c1=O	i	i	i	i	i
CSCC(C)N1CCC(CCC(=O)NC2CC2)CC1 (stereo unspecified)	i	i	i	i	i
Cc1nn(CC(=O)NCCCN2CCC(N3CCCCC3)CC2)c(=O)c2cc(-c3ccccc3)nn12	i	i	i	i	i
COc1ccc(-c2cc(-c3ccccc3)nc(Cl)n2)cc1OC	-7.01*	i	i	i	i
CCC(=O)Oc1ccc(C/C(=N\O)c2ccc(O)cc2O)o1	i	i	i	i	-4.6*
Nc1ccc2nc(CN3CCOCC3)[nH]c2c1	i	i	i	i	i
CC(C)(C)n1nc2c(c1NC(=O)c1ccc([N+](=O)[O-])cc1)CS(=O)(=O)C2	i	i	i	i	i
Cc1ccc(-c2cn3nc(-c4ccccc4)c(-c4ccccc4)nc3n2)cc1	-6.98*	i	i	i	i
Cc1c(CCC(=O)N[C@@H](CC(C)C)C(=O)O)c(=O)oc2cc3oc4c(c3cc12)CCCC4	i	i	i	14.5*	i
O=[N+]([O-])c1cnc(N2CCCCC2)c([N+](=O)[O-])c1	i	i	i	i	i
CN1CCN(CC#CC(C)(O)C2CC3C=CC2C3)CC1 (stereo unspecified)	i	i	i	i	i
Cc1c(CCOC(=O)c2ccccc2)sc[n+]1Cc1ccccc1	-10.4*	i	i	i	i
CSc1ccccc1OCc1cc(C(=O)N2CCc3sccc3C2)no1	-7.85*	i	i	i	i
COc1ccccc1NC(=O)c1cc(Cl)ccc1NC(=O)c1ccco1	i	i	i	i	i
CCCCn1c(NC(=O)c2ccccc2Cl)c(C#N)c2nc3ccccc3nc21	i	i	26.5*	i	i
COc1ccc(CNC(=O)CSc2nc3[nH]ncc3c(=O)n2-c2ccccc2Br)cc1	i	i	i	i	i
C=CCNC(=O)N1C2=NC(C(=O)OC)=C(C(=O)OC)[C@@H]3N(Cc4ccccc4)c4ccccc4[C@]23C[C@H]1C(=O)OC	i	i	i	i	i
CN1C(=O)/C(=C/c2ccccc2OCc2ccc(F)cc2)N(C)C1=S	-9.61*	i	i	i	-5.23*
Cc1ccc(S(=O)(=O)N2CCC(C(=O)N/N=C/c3ccccc3[N+](=O)[O-])CC2)cc1	i	i	i	i	i
